Results on eleven molecules are retold here after ChEMBL document CHEMBL1133662, “Novel 3-aminomethyl- and 4-aminopiperidine analogues of 1-[2-(diphenylmethoxy)ethyl]-4-(3-phenylpropyl)piperazines: synthesis and evaluation as dopamine transporter ligands” (J Med Chem, 2000).

Assay [1] deals with T1, Sodium-dependent dopamine transporter (Homo sapiens, UniProt Q01959). In words: Inhibition of [125I]RTI-55 binding to dopamine transporter. A digest of the protocol: (§1)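 Membranes from HEK 293 cells expressing human DAT or SERT, lysed in 2 mM HEPES/1 mM EDTA, pelleted at 30000g and resuspended in 0.32 M sucrose (about 15 µg protein per assay). Incubated 90 min at room temperature in the dark, then filtered. Duplicate competition curves; IC50 converted to Ki by Cheng-Prusoff.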

The target in assay [2] is T1, Sodium-dependent dopamine transporter. Put plainly: Inhibition of [3H]dopamine reuptake in HEK293 cells expressing human dopamine transporter. The class given is cell-based. Put shortly:
(§2)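 Confluent HEK 293 cells expressing human SERT or DAT were scraped into PBS and used as a suspension in Krebs HEPES at 25 °C. Drug (six concentrations, triplicate) was preincubated with cells 10 min. [3H]5-HT or [3H]DA (0.020 µM final) was added for 10 min, then uptake was stopped by filtration onto polyethyleneimine-soaked GF/C filters. IC50 from three independent experiments.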

The target of assay [3] is Monoamine transporters; Norepinephrine & dopamine (Homo sapiens) (UniProt Q01959+P23975). In words: Selectivity ratio of NET/DAT. The class given is protein assay.
Assay [4] deals with T2, Sodium-dependent serotonin transporter (Homo sapiens, UniProt P31645). Put plainly: Inhibition of [3H]5-HT reuptake in HEK293 cells expressing human serotonin transporter. The class given is cell-based. Put shortly: as §2
Assay [5] concerns the target Monoamine transporters; serotonin & dopamine (Homo sapiens) (UniProt P31645+Q01959). In words: Selectivity ratio of SERT/DAT. The class given is protein assay.
Assay [6] can be described thus: Discrimination ratio of [3H]-DA reuptake/DAT binding. The class given is functional.
For assay [7], the target named is T3, Sodium-dependent noradrenaline transporter (Homo sapiens, UniProt P23975). Put plainly: Inhibition of [3H]NE reuptake by human norepinephrine transporter expressed in HEK293 cells. The class given is cell-based.
The target in assay [8] is T2, Sodium-dependent serotonin transporter. In words: Binding affinity for serotonin transporter using [125I]RTI-55. A digest of the protocol:
as §1

Assay [9] has as its target T3, Sodium-dependent noradrenaline transporter. In words: Binding affinity at the norepinephrine transporter was measured using [125I]RTI-55 as a radioligand.
Assay [10] is described as follows: Discrimination ratio of [3H]5-HT reuptake/SERT binding. The class given is functional.

Sequence of Monoamine transporters; serotonin & dopamine (Homo sapiens) (P31645 whole entry, looked up): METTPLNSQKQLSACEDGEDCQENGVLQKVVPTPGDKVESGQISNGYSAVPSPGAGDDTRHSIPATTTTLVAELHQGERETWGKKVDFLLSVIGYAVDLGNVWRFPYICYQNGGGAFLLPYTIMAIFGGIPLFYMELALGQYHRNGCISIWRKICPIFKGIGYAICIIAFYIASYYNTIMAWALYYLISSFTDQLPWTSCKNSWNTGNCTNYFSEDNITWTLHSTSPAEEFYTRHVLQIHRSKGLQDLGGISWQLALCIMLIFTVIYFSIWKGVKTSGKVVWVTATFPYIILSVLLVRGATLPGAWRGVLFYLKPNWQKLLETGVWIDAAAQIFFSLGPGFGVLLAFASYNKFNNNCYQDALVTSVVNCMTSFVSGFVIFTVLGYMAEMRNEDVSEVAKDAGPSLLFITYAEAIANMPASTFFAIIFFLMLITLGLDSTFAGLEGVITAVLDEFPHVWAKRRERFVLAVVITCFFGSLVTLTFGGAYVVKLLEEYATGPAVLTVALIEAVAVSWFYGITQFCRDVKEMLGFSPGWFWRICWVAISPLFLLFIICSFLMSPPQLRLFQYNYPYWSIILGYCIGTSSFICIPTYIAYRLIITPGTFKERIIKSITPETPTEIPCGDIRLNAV
Sequence of Monoamine transporters; serotonin & dopamine (Homo sapiens) (Q01959 whole entry, looked up): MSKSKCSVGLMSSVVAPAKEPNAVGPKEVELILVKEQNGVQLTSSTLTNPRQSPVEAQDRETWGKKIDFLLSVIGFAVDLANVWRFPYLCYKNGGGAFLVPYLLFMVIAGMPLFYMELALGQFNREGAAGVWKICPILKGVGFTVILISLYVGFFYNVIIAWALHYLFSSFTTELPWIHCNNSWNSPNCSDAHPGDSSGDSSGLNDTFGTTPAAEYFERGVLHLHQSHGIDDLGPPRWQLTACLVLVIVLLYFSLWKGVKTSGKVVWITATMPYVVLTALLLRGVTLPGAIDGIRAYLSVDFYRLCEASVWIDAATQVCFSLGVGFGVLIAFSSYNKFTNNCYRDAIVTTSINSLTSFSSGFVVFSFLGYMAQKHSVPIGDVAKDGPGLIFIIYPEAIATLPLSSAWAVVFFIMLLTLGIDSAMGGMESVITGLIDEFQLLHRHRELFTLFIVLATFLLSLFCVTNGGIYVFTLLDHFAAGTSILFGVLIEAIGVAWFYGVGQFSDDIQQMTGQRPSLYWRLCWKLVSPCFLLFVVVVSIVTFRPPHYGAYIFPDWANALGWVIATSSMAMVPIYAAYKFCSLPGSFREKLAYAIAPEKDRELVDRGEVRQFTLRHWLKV
T2 sequence (P31645 whole entry): as the sequence (P31645 whole entry, looked up) above
T3 sequence (P23975 whole entry): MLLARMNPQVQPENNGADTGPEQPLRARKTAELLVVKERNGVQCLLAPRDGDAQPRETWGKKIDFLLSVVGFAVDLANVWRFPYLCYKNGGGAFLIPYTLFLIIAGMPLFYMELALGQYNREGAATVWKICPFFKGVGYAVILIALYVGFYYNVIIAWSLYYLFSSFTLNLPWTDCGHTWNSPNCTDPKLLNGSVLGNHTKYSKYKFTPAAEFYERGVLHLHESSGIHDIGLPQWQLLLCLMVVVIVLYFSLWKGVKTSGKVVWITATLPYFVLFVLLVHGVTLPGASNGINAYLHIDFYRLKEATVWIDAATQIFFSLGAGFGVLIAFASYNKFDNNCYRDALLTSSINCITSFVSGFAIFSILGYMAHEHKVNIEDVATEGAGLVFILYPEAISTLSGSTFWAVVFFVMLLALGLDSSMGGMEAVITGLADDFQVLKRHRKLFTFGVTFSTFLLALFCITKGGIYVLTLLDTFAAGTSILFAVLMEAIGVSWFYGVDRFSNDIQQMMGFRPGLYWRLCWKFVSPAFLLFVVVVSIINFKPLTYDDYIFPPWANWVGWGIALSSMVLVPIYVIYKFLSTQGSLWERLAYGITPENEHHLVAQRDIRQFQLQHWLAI
Sequence of Monoamine transporters; Norepinephrine & dopamine (Homo sapiens) (P23975 whole entry, looked up): as the sequence (P23975 whole entry) above
Sequence of Monoamine transporters; Norepinephrine & dopamine (Homo sapiens) (Q01959 whole entry, looked up): as the sequence (Q01959 whole entry, looked up) above
T1 sequence (Q01959 whole entry): as the sequence (Q01959 whole entry, looked up) above

Regarding `c1ccc(CCCNCC2CCCN(CCOC(c3ccccc3)c3ccccc3)C2)cc1` (configuration not stated), the results for the Ki in assay [1], in assay [8] and in assay [9] were 70 nM, 320 nM and 41 nM, respectively. In addition, the IC50 in [2] amounted to 105 nM; in [4] it was 770 nM; in assay [7], 48 nM. For the same molecule, the Selectivity ratio was 0.6 in assay [3] and 4.5 in assay [5]. Moreover, the Discrimination ratio in [6] turned out to be 1.5; in assay [10], 2.5.
`Fc1ccc(CCNC2CCN(CCOC(c3ccccc3)c3ccccc3)CC2)cc1`: the figures for the Ki in assay [1], in assay [8] and in assay [9] were 110 nM, 220 nM and 79 nM, respectively. In addition, the IC50 was 320 nM in assay [2], 470 nM in assay [4] and 170 nM in assay [7]. Also, the Selectivity ratio was found to be 0.7 in assay [3] and 2 in assay [5]. In addition, the Discrimination ratio in assay [6] was found to be 2.9; in assay [10], 2.1.
For `CN(CCOC(c1ccccc1)c1ccccc1)C1CCN(CCCc2ccccc2)CC1`, the figures for the Ki in [1], in [8] and in assay [9] were 30 nM, 1400 nM and 29 nM, respectively. The IC50 in [2] was 330 nM; in assay [4], 1910 nM; in assay [7], 200 nM. Also, the Selectivity ratio in assay [3] turned out to be 1; in assay [5] it was 47.3. Moreover, the Discrimination ratio was 11.1 in [6] and 0.9 in assay [10].
As to `CN(CCCc1ccccc1)C1CCN(CCOC(c2ccccc2)c2ccccc2)CC1`, the Ki in assay [1] was found to be 340 nM; in assay [8], 87 nM; in assay [9], 42 nM. Further, the results for the 50% inhibitory concentration (IC50) in assay [2], in [4] and in assay [7] were 210 nM, 310 nM and 180 nM, respectively. Also, the values for the Selectivity ratio in assay [3] and in assay [5] were 0.1 and 0.3, respectively. In addition, the Discrimination ratio turned out to be 0.6 in [6] and 3.6 in assay [10].
For the molecule `c1ccc(CCCNC2CCN(CCOC(c3ccccc3)c3ccccc3)CC2)cc1`, the Ki in [1] was found to be 160 nM; in assay [8], 55 nM; in assay [9], 120 nM. Also, the results for the IC50 in assay [2], in assay [4] and in assay [7] were 390 nM, 390 nM and 230 nM, respectively. Further, the Selectivity ratio in assay [3] was determined as 0.8; in assay [5], 0.4. Further, the figures for the Discrimination ratio in assay [6] and in assay [10] were 2.5 and 7.1, respectively.
Turning to `Fc1ccc(CCN2CCCC(CNCCOC(c3ccccc3)c3ccccc3)C2)cc1` (configuration not stated), the values for the Ki in assay [1], in assay [8] and in [9] were 100 nM, 350 nM and 150 nM, respectively. For the same molecule, the figures for the IC50 in assay [2], in assay [4] and in [7] were 500 nM, 1130 nM and 200 nM, respectively. In addition, the figures for the Selectivity ratio in assay [3] and in assay [5] were 1.5 and 3.3, respectively. For the same molecule, the Discrimination ratio in assay [6] worked out at 4.8; in assay [10] it was 3.3.
With `c1ccc(CCCN2CCCC(CNCCOC(c3ccccc3)c3ccccc3)C2)cc1` (configuration not stated), the Ki in [1] was 18 nM; in assay [8], 210 nM; in assay [9], 23 nM. Further, the values for the IC50 in assay [2], in assay [4] and in assay [7] were 150 nM, 820 nM and 97 nM, respectively. The Selectivity ratio was 1.3 in [3] and 11.9 in assay [5]. The results for the Discrimination ratio in assay [6] and in assay [10] were 8.1 and 3.8, respectively.
As for `c1ccc(CN2CCC(NCCOC(c3ccccc3)c3ccccc3)CC2)cc1`, the Ki in assay [1] is 83 nM; in [8] it was 2160 nM; in assay [9], 180 nM. For the same molecule, the IC50 in [2] is 270 nM; in [4], 1860 nM; in assay [7], 87 nM. For the same molecule, the Selectivity ratio in assay [3] was found to be 2.1; in [5], 26. Also, the Discrimination ratio in assay [6] worked out at 3.2; in assay [10], 0.9.
For `Fc1ccc(CCNCC2CCCN(CCOC(c3ccccc3)c3ccccc3)C2)cc1` (configuration not stated), the Ki came to 87 nM in assay [1], 890 nM in [8] and 190 nM in assay [9]. In addition, the values for the IC50 in [2], in assay [4] and in [7] were 364 nM, 1830 nM and 190 nM, respectively. Moreover, the Selectivity ratio is 2.1 in assay [3] and 10.2 in assay [5]. The Discrimination ratio in assay [6] turned out to be 4.2; in assay [10], 2.1.
`c1ccc(CCCN2CCN(CCOC(c3ccccc3)c3ccccc3)CC2)cc1` returned an IC50 in assay [7] of 165 nM. For the same molecule, the Ki in [9] came to 630 nM.
For the molecule `CN(CCc1ccc(F)cc1)CC1CCCN(CCOC(c2ccccc2)c2ccccc2)C1` (configuration not stated), the Ki in [1] was found to be 90 nM; in assay [8], 530 nM; in assay [9], 110 nM. Besides, the figures for the half-maximal inhibitory concentration (IC50) in assay [2], in assay [4] and in assay [7] were 1260 nM, 2130 nM and 350 nM, respectively. The values for the Selectivity ratio in assay [3] and in [5] were 1.3 and 5.9, respectively. Moreover, the values for the Discrimination ratio in [6] and in assay [10] were 14 and 4, respectively.
